Measured values published in PubChem BioAssay AID504654 (Molecular Libraries Program, Specialized Chemistry Center, …, 2011).
Calls of active or inactive are those of the source.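 How the source made its calls: active means IC50 of at least 20 µM; inactive means IC50 below 20 µM.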

Target: HeLa ODD-luciferase turnover, degradation rate luminescence
Assay: inhibitors of ODD-luciferase turnover, p97-independent, SAR follow-up, counter-screen for p97 inhibitor project, cell-based, HeLa, luminescence (AID 504654)
Outline: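 Assay system: human HeLa line with stable ODD-luciferase reporter / Buffer or medium: DMEM, 2.5% FBS, cycloheximide 50 µg/mL / Probe or stimulus: MG132 4 µM proteasome block before chase, then washed out / Timing: 1 h MG132 block, 70/90/120/150 min chase / Signal: luminescence after luciferin substrate addition / Evaluation: IC50 from Langmuir fit of percent remaining degradation rate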

| IC50 | Structure (SMILES) |
| --- | --- |
| inactive | COc1cccc2c(NCc3ccccc3)nc(Nc3nc4ccccc4n3C)nc12 |
| inactive | FC(F)(F)c1ccc(CNc2nc(NCc3ccccc3)c3ccccc3n2)cc1 |
| inactive | COc1cccc2c(NCc3ccccc3)nc(NCc3ccccc3)nc12 |
| inactive | COc1cccc2c(NCc3ccccc3)nc(Nc3cccc(Cl)c3)nc12 |
| inactive | c1ccc(CNc2nc(N3CCOc4ccccc43)nc3ccsc23)cc1 |
| inactive | COc1cccc2c(NCc3ccccc3)nc(NCc3cccs3)nc12 |
| > 20 µM | COc1cccc2c(NCc3ccccc3)nc(-n3c(=O)oc4ccccc43)nc12 |
| inactive | Brc1cccc(CNc2nc(NCc3ccccc3)c3ccccc3n2)c1 |
| inactive | Cc1ccc(CNc2nc(NCc3ccccc3)c3ccccc3n2)cc1 |
| inactive | Fc1cccc(CNc2nc(NCc3ccccc3)c3ccccc3n2)c1 |
